As usually defined, the EC50 is the midpoint of the concentration-response curve. Lower therefore signals a more potent agent. A word on the half-life: it is the time in which the quantity being followed falls by half. Read a low half-life as rapid decline. For orientation: CC50 means the concentration that lowers cell viability or growth by half. High values mean lower toxicity to the cells, low ones greater toxicity to the cells. As usually defined, the solubility is the concentration that dissolves in the medium under given conditions. Read a high solubility as a readily soluble substance.

Converted amounts (≈) assume the structure as drawn.

These results are taken from ChEMBL document CHEMBL1131079, “Synthesis and evaluation of 2-amino-9-(3-hydroxymethyl-4-alkoxycarbonyloxybut-1-yl)purines as potential prodrugs of penciclovir” (J Med Chem, 1998).

The subject of data set [1] is Human alphaherpesvirus 1. Put plainly: Compound was tested for in vitro antiviral activity against herpes viruses of type 1 (HSV-1,KOS strain) (concentration required to reduce the OD value by 50% of the virus infected control). The data set is classed as functional, organism-based. Summed up: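 Dye-uptake assay. Vero cells (10⁵ cells/mL) in EMEM with 5% FBS were infected with HSV-1 KOS at 100 PFU/well. After 1 h adsorption, serial 3-fold compound dilutions from 125 μM were added in quadruplicate. After 48 h at 37 °C, neutral red uptake was eluted and read at 550 nm. EC50 derived by quantal probit analysis against virus and cell controls.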

The nature of data set [2]: Half-life by the HPLC using a C18 reversed-phase column at pH 6.0 (sodium phosphate buffer) and 37 degree C. The data set is classed as ADME. Summed up: (§1)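 Compound at 125 μM final (from 2.5 mM stock) incubated at 37 °C in HCl/NaCl buffer pH 1.2 or sodium phosphate buffer pH 6.0, 7.4 or 8.0. Aliquots taken at intervals were diluted into 0.1 M phosphate pH 7.0 and run isocratically on a C18 column with 0.1% phosphoric acid/MeCN eluents. Half-life calculated from remaining parent concentration.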

Data set [3] deals with Vero. The data set can be described thus: Compound was tested for cytotoxicity in Vero cells (concentration required to reduce the OD value by 50% of the control). The data set is classed as functional. To be noted: Chlorocebus sabaeus. The gist of the method:
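Vero cells (ATCC) seeded at 5 × 10³ cells/well and grown 24 h in EMEM, then exposed to a range of compound concentrations for 3 days at 37 °C, 5% CO₂. MTT added for a further 4 h, formazan dissolved in DMSO, OD read at 540 nm. CC50 is the concentration giving 50% OD reduction versus control. Quadruplicate wells, experiment repeated twice.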

A short description of data set [4]: Solubility at 20 degree C was determined by the comparison of th UV absorbance of the saturated solution of each compound at 290 nm with that of the standard curve.
Data set [5] is filed under the species Mus musculus. Put plainly: The total amount of penciclovir recovered in the urine over a 48-h period was determined by HPLC using a C18 reversed-phase column in mouse. To be noted: in vivo. The data set is classed as ADME, organism-based. The gist of the method: (§2)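 Urine collected 48 h in metabolic cages over sodium azide, then filtered. Penciclovir quantified by C18 HPLC with a three-step phosphoric acid/MeCN gradient, UV 248 nm. Result expressed as total urinary penciclovir, % of dose.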

Data set [6] in a line: Half-life by the HPLC using a C18 reversed-phase column at pH 1.2 (HC/NaCl buffer) and 37 degree C. The data set is classed as ADME. The following applies: HCl/NaCl buffer. The gist of the method:
as §1

A short description of data set [7]: Half-life by the HPLC using a C18 reversed-phase column at pH 8..0(sodium phosphate buffer) and 37 degree C. The data set is classed as ADME. The gist of the method: as §1
Data set [8] in a line: Half-life by the HPLC using a C18 reversed-phase column at pH 7.4(sodium phosphate buffer) and 37 degree C. The data set is classed as ADME. Summed up: as §1
For data set [9], the species on record is Rattus norvegicus. The data set can be described thus: The total amount of penciclovir recovered in the urine over a 48-h period was determined by HPLC using a C18 reversed-phase column in rat. The data set is classed as ADME, organism-based. The following applies: in vivo. Summed up:
as §2

On to `CCCOC(=O)OCC(CO)CCn1cnc2cnc(N)nc21` (configuration not stated), for which the EC50 in data set [1] was greater than 125 µM. The half-life was 89 days in [2], 29 days in data set [6], 4 days in data set [7] and 10 days in [8]. In [3], this compound yielded a CC50 greater than 500 µM. The compound further yielded a solubility at 0.29 µM in data set [4] of 68 mg/mL (≈ 210 mM). Also, the “Urinary penciclovir recovery over 48 h (% of dose)” value in data set [5] stood at 51%. Moreover, in data set [9], the “urinary penciclovir recovery, % of dose” value is recorded as 34%.
Regarding `COC(=O)OCC(CO)CCn1cnc2cnc(N)nc21` (configuration not stated), the EC50 in data set [1] is greater than 125 µM. Moreover, the half-life in [2] is 18 days; in data set [6] it was 23 days; in data set [7], 0.5 days; in data set [8], 1 days. In [3], this compound registered a CC50 greater than 500 µM. Further, the solubility at 0.29 µM in [4] stood at 14.1 mg/mL (≈ 47.7 mM). For the same compound, the “Urinary penciclovir recovery over 48 h (% of dose)” value in data set [5] turned out to be 45%. Further, the “urinary penciclovir recovery, % of dose” value in data set [9] amounted to 39%.
`CCCCOC(=O)OCC(CO)CCn1cnc2cnc(N)nc21` (configuration not stated): the half-maximal effective concentration (EC50) in data set [1] is greater than 125 µM. Further, the half-life in data set [2] is 74 days; in [6], 29 days; in [7] it was 5 days; in data set [8], 11 days. In addition, in data set [3], the CC50 is greater than 500 µM. The compound also had a solubility at 0.29 µM in [4] of 15 mg/mL (≈ 44.5 mM). For the same compound, in data set [5], the “Urinary penciclovir recovery over 48 h (% of dose)” value is 38%. In addition, the “urinary penciclovir recovery, % of dose” value in data set [9] came to 41%.
In data set [1], `Nc1ncc2ncn(CCC3COC(=O)OC3)c2n1` had an EC50 greater than 125 µM. Also, the half-life in data set [2] was 2.6 days; in data set [7] it was 0.07 days; in [8] it was 0.12 days. In addition, the CC50 in data set [3] is greater than 500 µM. For the same compound, the “Urinary penciclovir recovery over 48 h (% of dose)” value in data set [5] was found to be 27%. The “urinary penciclovir recovery, % of dose” value in data set [9] was 15%.
`CC(C)CCOC(=O)OCC(CO)CCn1cnc2cnc(N)nc21` (configuration not stated) yielded an EC50 in data set [1] greater than 125 µM. Besides, the half-life in data set [2] was 65 days; in [6], 24 days; in data set [7], 6 days; in [8], 11 days. This compound came in with a CC50 in [3] of 357 µM. The solubility at 0.29 µM in data set [4] is 5.6 mg/mL (≈ 15.9 mM). The “Urinary penciclovir recovery over 48 h (% of dose)” value in [5] was determined as 51%. Moreover, the “urinary penciclovir recovery, % of dose” value in data set [9] is given as 40%.
`CC(C)OC(=O)OCC(CO)CCn1cnc2cnc(N)nc21` (configuration not stated): in [1], the EC50 is greater than 125 µM. For the same compound, the half-life is greater than 200 days in data set [2], 88 days in [6], 26 days in [7] and 61 days in data set [8]. This compound also came in with a CC50 in [3] greater than 500 µM. The solubility at 0.29 µM in [4] was 139 mg/mL (≈ 429 mM). In addition, the “Urinary penciclovir recovery over 48 h (% of dose)” value in [5] came to 53%. In addition, the “urinary penciclovir recovery, % of dose” value in [9] is recorded as 40%.
Regarding `CCCCCOC(=O)OCC(CO)CCn1cnc2cnc(N)nc21` (configuration not stated), in data set [1], the EC50 is greater than 125 µM. In addition, the half-life in data set [2] is 17 days; in data set [6] it was 25 days; in data set [7], 5 days; in data set [8] it was 7 days. Besides, the CC50 in data set [3] was greater than 500 µM. This compound also showed a solubility at 0.29 µM in data set [4] of 4.2 mg/mL (≈ 12 mM). The “Urinary penciclovir recovery over 48 h (% of dose)” value in data set [5] is 47%. Moreover, the “urinary penciclovir recovery, % of dose” value in data set [9] is 38%.
`CCOC(=O)OCC(CO)CCn1cnc2cnc(N)nc21` (configuration not stated): in data set [1], the EC50 is greater than 125 µM. The half-life in [2] is 112 days; in data set [6], 35 days; in [7], 3 days; in [8], 7 days. In addition, the CC50 in data set [3] was greater than 500 µM. Besides, the solubility at 0.29 µM in data set [4] was found to be 20 mg/mL (≈ 64.7 mM). Moreover, the “Urinary penciclovir recovery over 48 h (% of dose)” value in data set [5] worked out at 50%. Moreover, the “urinary penciclovir recovery, % of dose” value in data set [9] was 40%.
For the compound `CC(=O)OCC(CCn1cnc2cnc(N)nc21)COC(C)=O` [FAMCICLOVIR], the EC50 in data set [1] was greater than 125 µM. The CC50 in [3] is greater than 500 µM. Further, the “Urinary penciclovir recovery over 48 h (% of dose)” value in data set [5] stood at 48%. For the same compound, the “urinary penciclovir recovery, % of dose” value in data set [9] was 40%.
For `Nc1nc2c(ncn2CCC(CO)CO)c(=O)[nH]1` [PENCICLOVIR], in that order: 8.65 µM, greater than 500 µM, 3% and 9%.
As for `CC(C)COC(=O)OCC(CO)CCn1cnc2cnc(N)nc21` (configuration not stated), the EC50 in [1] is greater than 125 µM. Moreover, the half-life in data set [2] is 87 days; in data set [6], 28 days; in [7] it was 8 days; in data set [8], 17 days. In [3], the CC50 is greater than 500 µM. This compound showed a solubility at 0.29 µM in [4] of 1.5 mg/mL (≈ 4.45 mM). The “Urinary penciclovir recovery over 48 h (% of dose)” value in data set [5] is reported as 38%. For the same compound, the “urinary penciclovir recovery, % of dose” value in data set [9] was found to be 37%.
